Source: PubChem BioAssay
GPR7 antagonist – GPR7 receptor antagonists, primary screen, cell-based, fluorescence, single concentration. GPR7-expressing cells, fluorescence antagonist assay. AID 1861, 2009. Neuropeptides B/W receptor type 1 (Homo sapiens), P48145. inhibition, % at 4.4 µM. hit rate 1.1% among 290,000; in the data active means inhibition above about 16%, passing the limit was not always enough;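 further: cells stimulated with the agonist NPW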
Target sequence (P48145 whole entry, looked up): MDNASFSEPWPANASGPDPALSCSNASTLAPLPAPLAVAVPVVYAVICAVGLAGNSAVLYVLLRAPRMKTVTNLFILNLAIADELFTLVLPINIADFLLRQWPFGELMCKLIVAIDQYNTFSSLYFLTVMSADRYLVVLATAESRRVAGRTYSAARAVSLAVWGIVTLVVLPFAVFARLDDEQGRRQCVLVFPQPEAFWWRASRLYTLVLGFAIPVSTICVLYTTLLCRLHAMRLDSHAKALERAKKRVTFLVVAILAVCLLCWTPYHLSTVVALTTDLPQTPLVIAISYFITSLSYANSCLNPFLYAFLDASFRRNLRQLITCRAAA
Jurkat NFkB inh – inhibitors of induced NF-kB luciferase reporter, primary screen, TCR NF-kB activation inhibitor project, cell-based, luminescence, uHTS | Jurkat, PMA/ionomycin-induced NF-kB luciferase reporter | inhibition, % at 4 µM | hit rate 0.53% among 330,000 | AID 435003, 2010; in the data active means inhibition above about 50%
HSF-1 act – HSF-1 activators, primary screen, NIH3T3-HGL cells, MG132 stress, luminescence, single point. NIH3T3-HGL HSF-1 luciferase reporter, 8 h; 100% = twice DMSO control signal. activation, % at 9 µM. hit rate 1.7% among 300,000. AID 504408, 2011;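 active means mean replicate activation of at least 50% with a set share of replicates each reaching 50%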
697 NFkB inh – inhibitors of PMA/ionomycin-induced NF-kB reporter, 697 cells, primary screen, B-cell NF-kB inhibitor project, cell-based, luminescence, uHTS. 697 B-cell NF-kB luciferase reporter, 16 h. inhibition, % at 4 µM. hit rate 0.33% among 330,000. AID 435022, 2010; in the data active means inhibition above about 35%
T cruzi inh – inhibitors of intracellular T. cruzi growth, primary screen, luminescence, NIH3T3 host cells | T. cruzi beta-gal in NIH3T3, 90 h | inhibition, % (no concentration beside the values) | hit rate 1.4% among 300,000 | AID 1885, 2009;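 active means mean inhibition across valid replicates above about 55%, limit read from the data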;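 further: signal also drops with host cell toxicity which is not excluded here; higher percent means less beta-gal luminescence so fewer parasites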
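Incubation – ≥90 h infection period, 3 h prior cell attachment · System – NIH/3T3 fibroblasts plus reporter T. cruzi · Doses – compound pinned at 50 nL/well, DMSO · Read-out basis – percent inhibition of parasite-derived β-gal signal · Signal – luminescent β-galactosidase signal after 60 min lysis · Also added – 5000 T. cruzi trypomastigotes/well · Medium – Low-serum DMEM with 2% FBS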
HSF1 inhib – HSF1 inhibitors in luciferase reporter cells, primary screen, cell-based, NIH3T3, luminescence; activity change, negative = inhibition, % at 7.5 µM (by protocol); hit rate 0.77% among 300,000; NIH3T3-HGL HSE-luciferase, MG132-induced, luminescence 8 h; hits give low values;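 active means more than half of replicate wells show activity change below -50%, luminescence cut by over half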;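 further: luciferase reports HSF-1 transcriptional activity via heat shock element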
Hits are given with their value; 0 = inactive; - = not tested or not shown. The list is not random: actives were taken first. Their share in the collection is about 4.8%.

SMILES | GPR7 antagonist | Jurkat NFkB inh | HSF-1 act | 697 NFkB inh | T cruzi inh | HSF1 inhib
C/C(CC(=O)Nc1ccc(N(C)C)cc1)=N\NC(=O)c1ccncc1 | 0 | 0 | 0 | 0 | 0 | 0
COC(=O)c1cc(C(=O)Nc2nc3ccccc3[nH]2)cc([N+](=O)[O-])c1 | 0 | 0 | 0 | 0 | 0 | 0
COC(=O)C(NC(=O)CNS(=O)(=O)c1ccc(Br)cc1)c1ccccc1 (stereo not given) | 0 | 0 | 54 | 0 | 0 | 0
O=C(C1CC1)N(CCN(Cc1ccccc1)C(=O)C1CC1)Cc1ccccc1 | 43 | 0 | 0 | 0 | 0 | 0
O=C(NCC(c1cccs1)N1CCOCC1)c1cc([N+](=O)[O-])cc([N+](=O)[O-])c1 (stereo not given) | 0 | 0 | 0 | 0 | 73.1 | 0
CSCCC(NC(=O)C1CCC(C)CC1)C(=O)Nc1ccc(NC(C)=O)cc1 (stereo not given) | 0 | 0 | 0 | 0 | 0 | 0
Nc1nn(-c2cccc(F)n2)cc1-c1ccc(Cl)cc1 | 0 | 0 | 84.7 | 0 | 0 | 0
C#CCOCCOCCOCCNc1nc(N2CCN(C(=O)[C@H](CCC(=O)O)n3cc(C(N)CC(C)C)nn3)CC2)nc(N2CCN(C(=O)[C@H](Cc3ccc(O)cc3)n3cc(C(N)CC(C)C)nn3)CC2)n1 (stereo not given in full) | 0 | 0 | 0 | 0 | 0 | 0
Cc1ccc(-c2nnn(CC(=O)N3c4ccccc4CCc4ccccc43)n2)cc1 | 0 | 0 | 0 | 0 | 58 | 0
Cc1nnc(SCC(=O)Nc2ccccc2)c2ccccc12 | 0 | 0 | 51.7 | 0 | 0 | 0
CCOC(=O)COc1cc(N)c(Cl)cc1Cl | 0 | 0 | 0 | 0 | 0 | 0
COc1ccc(-c2nnc(SCC(=O)c3ccc(C)o3)o2)cc1 | 0 | - | 0 | - | 0 | 0
COc1ccc(OC)c(C(=O)c2ccc(C(=O)Nc3ccc4ccccc4c3)cc2)c1 | 0 | 0 | 0 | 0 | 0 | 0
N/C(Cc1ccc(Cl)cc1Cl)=N\OC(=O)c1ccccc1F | 0 | 0 | 68 | 0 | 0 | 0
O=C(NCc1ccccc1Cl)c1cccc(C(F)(F)F)c1 | 0 | 0 | 0 | 0 | 0 | 0
COc1ccc(-c2cc(C(=O)N3CCOCC3)no2)cc1 | 0 | 0 | 0 | 0 | 0 | 0
Cc1sc(NC(=O)c2ccco2)c(CN2CCN(Cc3ccccc3)CC2)c1C | 0 | 0 | 0 | 0 | 59 | 0
O=C(CSc1nc2ccccc2nc1N1CCCCC1)N1CCN(c2ccccc2)CC1 | 0 | 0 | 0 | 0 | 0 | 0
CCC(Sc1nc(C)cc(C)n1)C(=O)NC1=NN=C(c2ccc(C)cc2)CS1 (stereo not given) | 0 | 0 | 0 | 0 | 0 | -74
O=S(=O)(Nc1nc2ccccc2nc1N1CCc2ccccc2C1)c1ccc(Cl)cc1 | 0 | 0 | 57 | 0 | 0 | 0
Nc1nc(Nc2cccc3ccccc23)nc(C2CCCC2=O)n1 (stereo not given) | 0 | 0 | 53 | 0 | 0 | 0
CCN(CC)S(=O)(=O)c1cccc(C(=O)N/N=C/c2ccc([N+](=O)[O-])o2)c1 | 0 | 0 | 0 | 0 | 56.4 | 0
O=C(Nc1ccccc1)C1=C(c2ccccc2)S(=O)(=O)CCS1(=O)=O | 0 | - | 0 | - | 69.3 | -62.3
CC(=O)c1ccc(NC(=O)c2ccc(CNc3c(N4CCOCC4)c(=O)c3=O)cc2)cc1 | 0 | 0 | 0 | 0 | 0 | 0
O=C(Nc1ccccc1O)c1cccc(S(=O)(=O)Nc2ccccc2O)c1 | - | 0 | 123 | 0 | 0 | 0
SMILES | GPR7 antagonist | Jurkat NFkB inh | HSF-1 act | 697 NFkB inh | T cruzi inh | HSF1 inhib
Cc1ccc(N2C(=O)[C@@H]3C(C(=O)C(c4ccccc4)c4ccccc4)=NN[C@@H]3C2=O)cc1 | 0 | 0 | 52.8 | 0 | 0 | 0
O=C1c2ccccc2-c2onc3ccc(N4CCCC4)c1c23 | 0 | - | 93 | - | 0 | 0
CC(C)(C)NS(=O)(=O)c1ccc(NC(=O)CS(=O)(=O)Cc2ccccc2)cc1 | 0 | 0 | 0 | 0 | 0 | 0
CCOC(=O)c1oc2ccc(S(=O)(=O)n3nc(-c4ccccc4)cc3N)cc2c1C | 0 | 0 | 0 | 0 | 0 | 0
CCN(CC)CCC(=O)N1C/C(=C/c2ccccc2)C(=O)/C(=C\c2ccccc2)C1 | - | - | 0 | - | - | 0
Cc1ccc(CCN=c2c([N+](=O)[O-])nn(-c3ccccc3)n2O)cc1 | 0 | 0 | 0 | 0 | 70 | 0
C=CCOC(=O)C1=C[C@@H](c2ccc(C(F)(F)F)cc2)[C@H](CCCO)[C@@H](OCC)O1 | 0 | 0 | 0 | 0 | 0 | 0
On1c(-c2ccccc2)nc2ccc(Cl)cc21 | 0 | 0 | 54.3 | 0 | 0 | 0
O=P(CCCCCCCCCP(=O)(c1ccccc1)c1ccccc1)(c1ccccc1)c1ccccc1 | 0 | 0 | 0 | 0 | 61 | 0
CCN(CC)C(=O)[C@H]1C[C@H](CC(=O)NCCC2=CCCCC2)C(=O)N2CCc3c([nH]c4ccc(Cl)cc34)[C@]12C | - | - | - | 0 | - | -
Cc1cc2c(NC(=O)Nc3ccc(C(F)(F)F)cc3)cccc2nn1 | 0 | 0 | 0 | 0 | 68.6 | 0
O=C(Cn1nc(-c2ccccc2)ccc1=O)N1CCCCC1 | 0 | 0 | 0 | 0 | 0 | -79
Cc1ccc(S(=O)(=O)c2nc(S(=O)(=O)c3ccc(C)cc3)c(N3CCN(CCO)CC3)s2)cc1 | 0 | 0 | 56.8 | 0 | 0 | 0
CCS(=O)c1ccccc1C(=O)OCC(=O)Nc1ccc2ccccc2c1 (stereo not given) | - | 0 | - | 0 | - | -
CCCC(=O)Nc1ccc(C(=O)NNC(=O)c2cccc([N+](=O)[O-])c2)cc1 | 0 | 0 | 0 | 0 | 0 | 0
O=C(CN(C(=O)c1csnn1)c1ccc(F)c(Cl)c1)NCc1ccc(F)cc1 | 0 | 0 | 72 | 0 | 0 | 0
C[C@H](NC(=O)c1nc[nH]c1C(=O)N1CCc2ccccc2C1)C(=O)OCc1ccccc1 | - | 0 | 0 | 0 | 0 | 0
O=C(c1ccco1)N1CCN(c2ncnc3c2[nH]c2ccc(Br)cc23)CC1 | 0 | - | 0 | - | 0 | 0
COc1ccc(NC(=O)CN(C)C(=O)/C=C/c2cn(-c3ccccc3)nc2-c2ccc(F)cc2)cc1 | - | 0 | 0 | 0 | 0 | 0
CCOc1cc(CNCCc2ccc(S(N)(=O)=O)cc2)cc(Cl)c1OCc1ccccc1 | 0 | 0 | 0 | 0 | 58 | 0
CC(C)=CCc1c(-c2ccc(O)cc2O)oc2cc3c(c(O)c2c1=O)C=CC(C)(C)O3 | - | 0 | 0 | 0 | 0 | 0
COc1ccc(OCC(=O)NNC(=O)c2ccccc2OCc2c(C)noc2C)cc1 | - | 0 | 0 | 0 | 0 | 0
Cc1cccc(NC(=O)c2ccc(COc3ccc4ccccc4c3)o2)n1 | 0 | 0 | 68 | 0 | 0 | 0
Cc1ccc(-c2cc(C(F)F)n3ncc(C(=O)N4CCN(c5ccccn5)CC4)c3n2)cc1 | 0 | 0 | 0 | 0 | 60 | 0
N#CCCn1nnc(-c2ccccc2F)n1 | 0 | 0 | 0 | 0 | 0 | -63
O=C1C=C(c2ccc3c(c2)OCO3)C[C@@H](c2ccc3c(c2)OCO3)C1 | - | 0 | - | 0 | - | -
O=C(N/N=C\c1ccc2c(c1)OCO2)c1ccc(Cn2cc(Br)c([N+](=O)[O-])n2)o1 | 0 | 0 | 0 | 0 | 55.6 | 0
